Laboratory results: publication PMC3434103 (The Journal of General Physiology, 2012)
Entries after “also recorded” stand apart in the source; their conditions may differ. Ends that are not written are not given here.

Key:
[1] = molecular target: recombinant WT mouse RyR2 (Mus musculus, UniProt E9Q401); assay: TAA block of EMD 41000-activated WT RyR2, single channel in planar bilayer; assay type: biochemical
WT mouse RyR2 = assay: TAA block of ryanodine-modified WT RyR2, single channel; assay type: biochemical; settings: 60 mV; for rate of dissociation (koff), difference TBA vs TPeA: 200 µM TBA or 100 µM TPeA, 1 µM ryanodine-modified; for level of block: ryanodine-modified WT, 100 µM TPeA (200 µM TBA)
Procedure, shortened: (§1)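 Ryanodine-modified single channels were used: purified HEK293-expressed mouse RyR2 (WT or mutant) in PE bilayers, symmetrical KCl/HEPES pH 7.2, room temperature. TAA was added to […], with the holding potential at 60 mV. Data were filtered at 5 kHz and sampled at 20 kHz. Open and blocked lifetimes came from 50% threshold analysis of ≥2 min records, and blocking parameters were derived from them. Mean ± SEM, unpaired t tests.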

K^+ channels = settings: quoted range, ref Faraldo-Gómez et al., 2007; cited from earlier work
KcsA = settings: cytosolic cavity of KcsA; ref Faraldo-Gómez et al., 2007; cited from earlier work
I4861A RyR2 [2] = molecular target: T1, I4861A RyR2 (Mus musculus, UniProt E9Q401, I4860A/I4861A); assay: TPeA block of EMD 41000-activated I4861A RyR2; assay type: biochemical; settings: 60 mV
I4862A RyR2 [3] = molecular target: T2, I4862A RyR2 (Mus musculus, UniProt E9Q401, I4861A); assay: TPeA block of EMD 41000-activated I4862A RyR2; assay type: biochemical; settings: 60 mV
L4865A RyR2 [4] = molecular target: T3, L4865A RyR2 (Mus musculus, UniProt E9Q401, L4864A); assay: TPeA block of EMD 41000-activated L4865A RyR2; assay type: biochemical; settings: 60 mV
I4861A RyR2 [5] = molecular target: T1, I4861A RyR2; assay: TPeA block of ryanodine-modified I4861A RyR2; assay type: biochemical; settings: 100 µM TPeA, 60 mV
Procedure, shortened: as §1

I4862A RyR2 [6] = molecular target: T2, I4862A RyR2; assay: TPeA block of ryanodine-modified I4862A RyR2; assay type: biochemical; settings: 100 µM TPeA, 60 mV
Procedure, shortened: as §1

L4865A RyR2 [7] = molecular target: T3, L4865A RyR2; assay: TPeA block of ryanodine-modified L4865A RyR2; assay type: biochemical; settings: 100 µM TPeA, 60 mV
Procedure, shortened: as §1

I4867A RyR2 [8] = molecular target: T4, I4867A RyR2 (Mus musculus, UniProt E9Q401, I4866A); assay: TPeA block of ryanodine-modified I4867A RyR2; assay type: biochemical; settings: 100 µM TPeA, 60 mV
Procedure, shortened: as §1

F4870A RyR2 [9] = molecular target: T5, F4870A RyR2 (Mus musculus, UniProt E9Q401, F4869A); assay: TPeA block of ryanodine-modified F4870A RyR2; assay type: biochemical; settings: 100 µM TPeA, 60 mV
Procedure, shortened: as §1

RyR2 = assay: ShBP block of RyR2 in symmetrical 610 mM KCl; assay type: biochemical; settings: for block at high K+ activity: preliminary, symmetrical 610 mM KCl plus up to 100 µM EMD 41000
[10] = molecular target: WT recombinant ryanodine-modified RyR2 channels (Mus musculus, UniProt E9Q401); assay: biochemical
I4861A RyR2 [11] = molecular target: T1, I4861A RyR2; assay: Ryanodine modification of I4861A RyR2; assay type: biochemical
Procedure, shortened: (§2)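 Mouse RyR2 (WT or TM10 alanine mutants) was expressed in HEK293 cells by Ca²⁺ phosphate transfection for 48 h, solubilized in CHAPS/phosphatidylcholine and purified on a 0–40% sucrose gradient. Single channels were incorporated into PE bilayers with the cytosolic side cis, in symmetrical KCl with 20 mM HEPES pH 7.2, at 22 ± 2°C. After 1 µM ryanodine, amplitudes were read at 60 mV. Mean ± SEM, n = 4–7, unpaired t test.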

I4862A RyR2 [12] = molecular target: T2, I4862A RyR2; assay: Ryanodine modification of I4862A RyR2; assay type: biochemical
Procedure, shortened: as §2

L4865A RyR2 [13] = molecular target: T3, L4865A RyR2; assay: Ryanodine modification of L4865A RyR2; assay type: biochemical
Procedure, shortened: as §2

I4867A RyR2 [14] = molecular target: T4, I4867A RyR2; assay: Ryanodine modification of I4867A RyR2; assay type: biochemical
Procedure, shortened: as §2

F4870A RyR2 [15] = molecular target: T5, F4870A RyR2; assay: Ryanodine modification of F4870A RyR2; assay type: biochemical
Procedure, shortened: as §2

[16] = 1 µM ryanodine, 60 mV, lower than WT

T2 sequence (E9Q401 whole entry I4861A): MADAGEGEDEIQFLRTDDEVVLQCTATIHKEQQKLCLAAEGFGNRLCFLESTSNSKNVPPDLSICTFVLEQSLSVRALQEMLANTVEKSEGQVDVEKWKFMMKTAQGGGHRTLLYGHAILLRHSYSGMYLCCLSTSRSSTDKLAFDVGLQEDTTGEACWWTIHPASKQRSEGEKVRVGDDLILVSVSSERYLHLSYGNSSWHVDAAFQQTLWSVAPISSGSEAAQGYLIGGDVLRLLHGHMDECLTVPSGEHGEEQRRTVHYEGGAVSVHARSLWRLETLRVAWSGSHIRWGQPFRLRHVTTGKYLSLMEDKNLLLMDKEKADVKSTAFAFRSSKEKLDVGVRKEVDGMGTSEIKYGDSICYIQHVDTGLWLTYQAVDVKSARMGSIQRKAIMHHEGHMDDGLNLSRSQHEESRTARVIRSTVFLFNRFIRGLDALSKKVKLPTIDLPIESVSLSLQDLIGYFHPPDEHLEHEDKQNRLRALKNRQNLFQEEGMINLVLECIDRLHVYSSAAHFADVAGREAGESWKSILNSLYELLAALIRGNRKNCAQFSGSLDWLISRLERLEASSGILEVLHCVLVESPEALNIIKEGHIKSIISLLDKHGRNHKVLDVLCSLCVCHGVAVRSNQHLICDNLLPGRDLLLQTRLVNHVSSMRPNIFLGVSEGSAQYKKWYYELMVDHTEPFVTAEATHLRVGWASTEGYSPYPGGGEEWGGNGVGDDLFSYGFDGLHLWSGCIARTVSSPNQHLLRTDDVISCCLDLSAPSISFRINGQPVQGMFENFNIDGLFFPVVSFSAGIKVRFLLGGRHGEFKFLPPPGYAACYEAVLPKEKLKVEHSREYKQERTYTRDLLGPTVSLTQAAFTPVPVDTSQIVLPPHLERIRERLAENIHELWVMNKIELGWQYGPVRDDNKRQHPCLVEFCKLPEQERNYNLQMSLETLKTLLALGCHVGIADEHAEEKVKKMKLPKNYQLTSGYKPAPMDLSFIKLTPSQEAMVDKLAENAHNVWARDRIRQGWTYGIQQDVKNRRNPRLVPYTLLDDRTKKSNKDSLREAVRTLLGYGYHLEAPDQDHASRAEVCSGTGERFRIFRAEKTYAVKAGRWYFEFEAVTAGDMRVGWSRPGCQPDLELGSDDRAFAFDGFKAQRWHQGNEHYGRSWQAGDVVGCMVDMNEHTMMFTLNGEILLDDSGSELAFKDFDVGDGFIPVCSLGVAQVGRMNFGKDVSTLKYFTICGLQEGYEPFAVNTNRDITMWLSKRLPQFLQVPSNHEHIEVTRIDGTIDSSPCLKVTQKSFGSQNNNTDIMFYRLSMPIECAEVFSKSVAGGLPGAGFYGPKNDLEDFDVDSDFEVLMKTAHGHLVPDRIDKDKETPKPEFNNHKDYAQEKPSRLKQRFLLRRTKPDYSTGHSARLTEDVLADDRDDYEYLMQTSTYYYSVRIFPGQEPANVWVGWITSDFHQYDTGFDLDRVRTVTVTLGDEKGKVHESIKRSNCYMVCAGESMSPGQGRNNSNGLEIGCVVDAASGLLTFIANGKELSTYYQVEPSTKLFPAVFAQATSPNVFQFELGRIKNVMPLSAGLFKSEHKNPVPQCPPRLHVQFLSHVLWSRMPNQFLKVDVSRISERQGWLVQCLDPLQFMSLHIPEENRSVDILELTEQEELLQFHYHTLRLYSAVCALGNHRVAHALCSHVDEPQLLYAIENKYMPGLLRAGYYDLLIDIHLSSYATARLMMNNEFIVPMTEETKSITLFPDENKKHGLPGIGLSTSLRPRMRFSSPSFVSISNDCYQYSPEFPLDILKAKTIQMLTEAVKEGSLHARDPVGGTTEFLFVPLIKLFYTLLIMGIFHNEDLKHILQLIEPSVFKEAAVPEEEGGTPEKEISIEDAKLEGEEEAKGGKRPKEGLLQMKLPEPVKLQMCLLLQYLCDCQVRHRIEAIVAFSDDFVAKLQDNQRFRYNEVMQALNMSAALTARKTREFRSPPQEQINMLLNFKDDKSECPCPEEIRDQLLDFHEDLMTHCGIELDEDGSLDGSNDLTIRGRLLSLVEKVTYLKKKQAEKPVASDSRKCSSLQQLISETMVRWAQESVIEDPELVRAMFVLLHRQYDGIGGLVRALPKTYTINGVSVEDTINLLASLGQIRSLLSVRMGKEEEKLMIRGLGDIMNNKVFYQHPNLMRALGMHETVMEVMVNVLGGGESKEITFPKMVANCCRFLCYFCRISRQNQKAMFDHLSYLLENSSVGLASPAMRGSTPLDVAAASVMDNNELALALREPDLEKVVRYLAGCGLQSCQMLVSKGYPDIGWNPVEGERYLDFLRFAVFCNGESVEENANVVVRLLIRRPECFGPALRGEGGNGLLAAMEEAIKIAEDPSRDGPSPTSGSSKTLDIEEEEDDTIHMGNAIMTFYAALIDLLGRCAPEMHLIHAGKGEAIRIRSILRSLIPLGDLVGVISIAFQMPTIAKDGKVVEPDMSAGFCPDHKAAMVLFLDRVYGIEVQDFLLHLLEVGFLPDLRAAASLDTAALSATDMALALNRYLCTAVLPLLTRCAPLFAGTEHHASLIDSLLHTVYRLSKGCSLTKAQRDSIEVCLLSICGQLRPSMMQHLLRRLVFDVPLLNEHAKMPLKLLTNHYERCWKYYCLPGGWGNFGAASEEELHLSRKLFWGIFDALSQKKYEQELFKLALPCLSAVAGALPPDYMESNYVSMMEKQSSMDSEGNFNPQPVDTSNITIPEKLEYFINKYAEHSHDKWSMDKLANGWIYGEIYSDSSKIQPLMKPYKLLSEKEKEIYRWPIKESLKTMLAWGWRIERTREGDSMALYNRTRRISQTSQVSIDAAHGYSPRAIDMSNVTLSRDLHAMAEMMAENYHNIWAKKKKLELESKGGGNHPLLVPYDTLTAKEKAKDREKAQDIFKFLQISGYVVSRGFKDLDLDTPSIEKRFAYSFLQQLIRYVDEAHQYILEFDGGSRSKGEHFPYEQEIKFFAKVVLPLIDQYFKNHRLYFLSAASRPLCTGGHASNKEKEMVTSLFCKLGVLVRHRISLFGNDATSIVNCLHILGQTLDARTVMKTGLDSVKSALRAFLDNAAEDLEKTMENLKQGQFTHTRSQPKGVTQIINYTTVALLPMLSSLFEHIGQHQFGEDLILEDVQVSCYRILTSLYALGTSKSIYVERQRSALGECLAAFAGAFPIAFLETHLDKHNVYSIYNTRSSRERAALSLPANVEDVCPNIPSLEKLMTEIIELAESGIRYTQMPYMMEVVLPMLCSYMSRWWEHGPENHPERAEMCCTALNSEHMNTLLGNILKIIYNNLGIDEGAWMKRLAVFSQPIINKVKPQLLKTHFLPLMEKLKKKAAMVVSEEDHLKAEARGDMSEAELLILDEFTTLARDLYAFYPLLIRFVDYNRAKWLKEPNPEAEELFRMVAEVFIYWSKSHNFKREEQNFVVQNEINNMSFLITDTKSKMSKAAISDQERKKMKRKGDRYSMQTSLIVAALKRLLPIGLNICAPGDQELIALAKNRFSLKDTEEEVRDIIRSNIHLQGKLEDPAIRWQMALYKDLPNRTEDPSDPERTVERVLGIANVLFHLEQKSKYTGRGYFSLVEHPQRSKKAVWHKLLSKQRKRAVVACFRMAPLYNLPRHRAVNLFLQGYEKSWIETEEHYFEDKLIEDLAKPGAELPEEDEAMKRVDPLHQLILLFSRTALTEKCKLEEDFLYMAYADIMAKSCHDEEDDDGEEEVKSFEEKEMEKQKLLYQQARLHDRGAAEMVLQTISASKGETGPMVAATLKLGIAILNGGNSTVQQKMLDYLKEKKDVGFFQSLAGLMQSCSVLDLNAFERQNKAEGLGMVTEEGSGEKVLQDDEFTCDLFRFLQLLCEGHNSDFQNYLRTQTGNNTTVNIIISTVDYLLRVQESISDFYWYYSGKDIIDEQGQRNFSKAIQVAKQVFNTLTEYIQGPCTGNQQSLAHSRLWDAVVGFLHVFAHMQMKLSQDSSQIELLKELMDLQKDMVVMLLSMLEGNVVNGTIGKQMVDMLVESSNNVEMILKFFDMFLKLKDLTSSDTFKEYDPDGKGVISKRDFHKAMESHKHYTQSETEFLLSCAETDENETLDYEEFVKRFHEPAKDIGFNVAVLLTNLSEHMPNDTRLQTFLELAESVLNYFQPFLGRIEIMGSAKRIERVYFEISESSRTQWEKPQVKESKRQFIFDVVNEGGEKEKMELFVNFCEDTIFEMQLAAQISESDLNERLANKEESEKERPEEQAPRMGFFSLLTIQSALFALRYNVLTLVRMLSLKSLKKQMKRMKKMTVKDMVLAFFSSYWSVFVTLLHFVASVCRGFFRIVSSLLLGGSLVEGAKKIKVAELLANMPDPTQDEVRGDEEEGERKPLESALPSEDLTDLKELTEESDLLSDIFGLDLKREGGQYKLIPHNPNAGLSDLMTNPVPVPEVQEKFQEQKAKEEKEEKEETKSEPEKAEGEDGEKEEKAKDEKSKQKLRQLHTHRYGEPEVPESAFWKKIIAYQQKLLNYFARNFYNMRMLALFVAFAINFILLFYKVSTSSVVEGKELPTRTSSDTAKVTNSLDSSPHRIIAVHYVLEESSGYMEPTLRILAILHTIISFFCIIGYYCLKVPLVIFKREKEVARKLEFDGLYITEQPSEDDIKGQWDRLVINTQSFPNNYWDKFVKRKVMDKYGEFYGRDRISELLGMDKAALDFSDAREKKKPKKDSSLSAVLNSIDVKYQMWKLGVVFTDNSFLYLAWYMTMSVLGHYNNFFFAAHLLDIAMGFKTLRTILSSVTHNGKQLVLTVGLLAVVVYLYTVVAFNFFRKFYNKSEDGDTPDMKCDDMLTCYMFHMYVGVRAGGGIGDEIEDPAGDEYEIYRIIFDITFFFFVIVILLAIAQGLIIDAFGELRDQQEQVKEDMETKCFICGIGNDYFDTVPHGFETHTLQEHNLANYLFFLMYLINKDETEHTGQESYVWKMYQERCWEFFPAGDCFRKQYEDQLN
T3 sequence (E9Q401 whole entry L4864A): as the sequence (E9Q401 whole entry I4861A) above, with A4861I, L4864A counted along it
recombinant WT mouse RyR2, sequence (E9Q401 whole entry): as the sequence (E9Q401 whole entry I4861A) above, with A4861I counted along it
T5 sequence (E9Q401 whole entry F4869A): as the sequence (E9Q401 whole entry I4861A) above, with A4861I, F4869A counted along it
T4 sequence (E9Q401 whole entry I4866A): as the sequence (E9Q401 whole entry I4861A) above, with A4861I, I4866A counted along it
T1 sequence (E9Q401 whole entry I4860A/I4861A): as the sequence (E9Q401 whole entry I4861A) above, with I4860A counted along it

CCCC[N+](CCCC)(CCCC)CCCC [TBA, tetrabutylammonium]
Kd [1]: 179 µM
koff [1]: 412 s⁻¹
rate of dissociation (koff), difference TBA vs TPeA (WT mouse RyR2): very marked difference in the rates of dissociation of TBA and TPeA is retained
level of block (WT mouse RyR2): completely occlude the RyR2 pore
koff (K^+ channels): 10 to 200 s⁻¹
pore occlusion (KcsA): fully occludes the pore of the channel

CCCCCC[N+](CCCCCC)(CCCCCC)CCCCCC [THexA, tetrahexylammonium]
Kd [1]: 2.58 µM
fold increase in affinity between TBA and THexA ([1]; EMD 41000-activated, 610 mM K+, 60 mV, THexA relative to TBA): 69.5 -fold
fold decrease in koff between TPeA and THexA ([1]; EMD 41000-activated, 610 mM K+, 60 mV, THexA relative to TPeA): 1.7 -fold

CCCCC[N+](CCCCC)(CCCCC)CCCCC [TPeA, tetrapentylammonium]
fold decrease in koff between TBA and TPeA ([1]; EMD 41000-activated, 610 mM K+, 60 mV, TPeA relative to TBA): 22 -fold
rate of dissociation (koff), difference TBA vs TPeA (WT mouse RyR2): very marked difference in the rates of dissociation of TBA and TPeA is retained
level of block (WT mouse RyR2): to a level indistinguishable from the closed state; also recorded: completely occlude the RyR2 pore
probability of block (1 − Po) vs WT (I4861A RyR2 [2]; 100 µM TPeA): reduced significantly
rate of association (kon) vs WT (I4861A RyR2 [2]; 100 µM TPeA): unaffected
rate of dissociation (koff) vs WT (I4861A RyR2 [2]; 100 µM TPeA): significantly increased rates of TPeA dissociation
residual current vs WT (I4861A RyR2 [2]; 100 µM TPeA): slightly lower than the equivalent current in the WT RyR2
affinity (Kd) vs WT (I4861A RyR2 [2]; 100 µM TPeA, in words): significant decreases in TPeA affinity
amplitude of full open state in presence of TPeA vs WT (I4861A RyR2 [2]): indistinguishable from that of the WT channel
probability of block (1 − Po) vs WT (I4862A RyR2 [3]; 100 µM TPeA): reduced significantly
rate of association (kon) vs WT (I4862A RyR2 [3]; 100 µM TPeA): unaffected
rate of dissociation (koff) vs WT (I4862A RyR2 [3]; 100 µM TPeA): significantly increased rates of TPeA dissociation, with the most dramatic effect seen in I4862A
residual current vs WT (I4862A RyR2 [3]; 100 µM TPeA): indistinguishable from that of the WT channel
affinity (Kd) vs WT (I4862A RyR2 [3]; 100 µM TPeA, in words): significant decreases in TPeA affinity
amplitude of full open state in presence of TPeA vs WT (I4862A RyR2 [3]): indistinguishable from that of the WT channel
rate of association (kon) vs WT (L4865A RyR2 [4]; 100 µM TPeA): unaffected
rate of dissociation (koff) vs WT (L4865A RyR2 [4]; 100 µM TPeA): significantly increased rates of TPeA dissociation
residual current vs WT (L4865A RyR2 [4]; 100 µM TPeA): indistinguishable from that of the WT channel
amplitude of full open state in presence of TPeA vs WT (L4865A RyR2 [4]): indistinguishable from that of the WT channel
koff vs WT (I4861A RyR2 [5]): significant increase in koff
kon vs WT (I4861A RyR2 [5]): reduced significantly
level of block (I4861A RyR2 [5]): to a level indistinguishable from the closed state
magnitude / probability of block (1 − Po) vs WT (I4861A RyR2 [5]): lower than that seen in the WT RyR channel
affinity (Kd) vs WT (I4861A RyR2 [5]; in words): significant reduction in TPeA affinity
koff vs WT (I4862A RyR2 [6]): significant increase in koff
kon vs WT (I4862A RyR2 [6]): unaffected
level of block (I4862A RyR2 [6]): to a level indistinguishable from the closed state
magnitude / probability of block (1 − Po) vs WT (I4862A RyR2 [6]): lower than that seen in the WT RyR channel
affinity (Kd) vs WT (I4862A RyR2 [6]; in words): significant reduction in TPeA affinity
koff vs WT (L4865A RyR2 [7]): significant increase in koff
kon vs WT (L4865A RyR2 [7]): unaffected
level of block (L4865A RyR2 [7]): to a level indistinguishable from the closed state
magnitude / probability of block (1 − Po) vs WT (L4865A RyR2 [7]): lower than that seen in the WT RyR channel
affinity (Kd) vs WT (L4865A RyR2 [7]; in words): significant reduction in TPeA affinity
koff vs WT (I4867A RyR2 [8]): significant increase in koff
kon vs WT (I4867A RyR2 [8]): reduced significantly
level of block (I4867A RyR2 [8]): to a level indistinguishable from the closed state
magnitude / probability of block (1 − Po) vs WT (I4867A RyR2 [8]): lower than that seen in the WT RyR channel
affinity (Kd) vs WT (I4867A RyR2 [8]; in words): significant reduction in TPeA affinity
koff vs WT (F4870A RyR2 [9]): significant increase in koff
kon vs WT (F4870A RyR2 [9]): reduced significantly
level of block (F4870A RyR2 [9]): to a level indistinguishable from the closed state
magnitude / probability of block (1 − Po) vs WT (F4870A RyR2 [9]): lower than that seen in the WT RyR channel
affinity (Kd) vs WT (F4870A RyR2 [9]; in words): significant reduction in TPeA affinity

MAAVAGLYGLGEDRQHRKKQ [ShBP]
reduction in Po (RyR2; 20 µM ShBP cytosolic, ryanodine-modified, symmetrical 610 mM KCl): no significant reduction in Po
block at high K+ activity (RyR2): ineffective

MAAVVGLYGLGEDRQHRKKQ [MHBPII]
block at high K+ activity (RyR2): ineffective

MAQVQGLYGLGEDRQHRKKQ-NH2 [LHBP]
Kd [10]: 65.9 µM

MAVVAGLYGLGEDRQHRKKQ-NH2 [MHBPI]
Kd [10]: 27.8 µM

ryanodine
amplitude of ryanodine-modified open state vs WT modified channel (I4861A RyR2 [11]; 1 µM ryanodine, 60 mV): not significantly different from that of the WT channel
Po and unitary conductance on ryanodine modification (I4861A RyR2 [11]; ryanodine): characteristic increase in Po and reduction in unitary conductance
amplitude of ryanodine-modified open state vs WT modified channel (I4862A RyR2 [12]; 1 µM ryanodine, 60 mV): not significantly different from that of the WT channel
Po and unitary conductance on ryanodine modification (I4862A RyR2 [12]; ryanodine): characteristic increase in Po and reduction in unitary conductance
reduction in conductance of ryanodine-modified state vs WT modified channel (L4865A RyR2 [13]; [16]): ~10%
Po and unitary conductance on ryanodine modification (L4865A RyR2 [13]; ryanodine): characteristic increase in Po and reduction in unitary conductance
reduction in conductance of ryanodine-modified state vs WT modified channel (I4867A RyR2 [14]; [16]): ~10%
Po and unitary conductance on ryanodine modification (I4867A RyR2 [14]; ryanodine): characteristic increase in Po and reduction in unitary conductance
reduction in conductance of ryanodine-modified state vs WT modified channel (F4870A RyR2 [15]; [16]): ~10%
Po and unitary conductance on ryanodine modification (F4870A RyR2 [15]; ryanodine): characteristic increase in Po and reduction in unitary conductance
